Test results reported in ChEMBL document CHEMBL4732044, “Discovery of a promising agent IQZ23 for the treatment of obesity and related metabolic disorders” (Eur J Med Chem, 2020).
The source made the active and inactive calls. The calls are words filed in the database; no cut-off is given here.

What was measured:
Mus musculus = test: Antiobesity activity in high fat diet-induced obese C57BL/6J mouse model assessed as decrease in body weight at 50 mg/kg, ip administered for every other days for 5 weeks; format: functional; design: scale not given: the % may be the effect or the level left
3T3-L1 [1] = test: Lipid lowering activity in mouse 3T3-L1 cells assessed as reduction in adipogenic cocktail-induced triglyceride levels […] incubated for 6 days by GPO-POD assay relative to control; format: functional; design: scale not given: the % may be the effect or the level left; details: time 6 day
3T3-L1 [2] = test: Inhibition of mouse 3T3-L1 cells adipocyte differentiation assessed as reduction in adipogenic cocktail-induced C/EBPbeta mRNA expression at 1 mM after 24 hrs by RT-qPCR analysis; format: functional, cell-based
How it was run: (§1)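 Confluent 3T3-L1 preadipocytes received differentiation cocktail (0.5 mM IBMX, 100 ng/mL dexamethasone, 2 µg/mL insulin) with compound (0.01–1 µM; metformin 1 mM) for 24 h. mRNA was measured by SYBR Green RT-qPCR (30 cycles), normalized to β-actin, with the differentiated control set to 1. N = 4 independent experiments.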

3T3-L1 [3] = test: Inhibition of mouse 3T3-L1 cells adipocyte differentiation assessed as reduction in adipogenic cocktail-induced C/EBPdelta mRNA expression at 1 mM after 24 hrs by RT-qPCR analysis; format: functional, cell-based; how it was run: as §1
3T3-L1 [4] = test: Inhibition of mouse 3T3-L1 cells adipocyte differentiation assessed as reduction in adipogenic cocktail-induced C/EBPalpha mRNA expression at 1 mM after 24 hrs by RT-qPCR analysis; format: functional, cell-based; how it was run: as §1
3T3-L1 [5] = test: Inhibition of mouse 3T3-L1 cells adipocyte differentiation assessed as reduction in adipogenic cocktail-induced PPARgamma mRNA expression at 1 mM after 24 hrs by RT-qPCR analysis; format: functional, cell-based; how it was run: as §1
3T3-L1 [6] = test: Activation of AMPK pathway in adipogenic cocktail-induced mouse 3T3-L1 cells assessed as increase in phosphorylation AMPKalpha at Thr172 residue after 24 hrs by Western blot analysis; format: cell-based; details: filed as activator
How it was run: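 Confluent 3T3-L1 pre-adipocytes exposed to adipogenic cocktail for 24 h with or without compound (0, 0.01, 0.1, 1 µM); DMSO vehicle. Lysates analysed by SDS-PAGE/Western blot for pAMPKα (Thr-172), normalized to actin, Ctrl set as 1. N = 4 independent experiments.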

3T3-L1 [7] = test: Inhibition of mouse 3T3-L1 cells adipocyte differentiation assessed as reduction in adipogenic cocktail-induced C/EBPalpha protein expression after 24 hrs by Western blot analysis; format: functional, cell-based
How it was run: (§2)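 3T3-L1 preadipocytes were exposed to adipogenic cocktail with compound (0.3 or 1 µM) and harvested on day 1. Lysates were resolved by SDS-PAGE, immunoblotted (primary antibody overnight at 4 °C, HRP secondary) and quantified by densitometry normalized to actin.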

3T3-L1 [8] = test: Inhibition of mouse 3T3-L1 cells adipocyte differentiation assessed as reduction in adipogenic cocktail-induced PPARgamma protein expression after 24 hrs by Western blot analysis; format: functional, cell-based; how it was run: as §2
3T3-L1 [9] = test: Inhibition of mouse 3T3-L1 cells adipocyte differentiation assessed as reduction in adipogenic cocktail-induced SREBP-1c protein expression after 24 hrs by Western blot analysis; format: functional, cell-based; how it was run: as §2
3T3-L1 [10] = test: Inhibition of mouse 3T3-L1 cells adipocyte differentiation assessed as reduction in adipogenic cocktail-induced SCD1 protein expression after 6 days by Western blot analysis; format: functional, cell-based; details: time 6.0 day
How it was run: (§3)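 3T3-L1 preadipocytes were differentiated with cocktail for 3 days, then insulin medium for 3 days, with compound (0.3 or 1 µM) present throughout. Cells were harvested on day 6 and proteins measured by Western blot, with densitometry normalized to actin.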

3T3-L1 [11] = test: Inhibition of mouse 3T3-L1 cells adipocyte differentiation assessed as reduction in adipogenic cocktail-induced FAS protein expression after 6 days by Western blot analysis; format: functional, cell-based; details: time 6.0 day; how it was run: as §3
3T3-L1 [12] = test: Inhibition of mouse 3T3-L1 cells adipocyte differentiation assessed as reduction in adipogenic cocktail-induced ACC protein expression after 6 days by Western blot analysis; format: functional, cell-based; details: time 6.0 day; how it was run: as §3
C2C12 [13] = test: Activation of AMPK pathway in mouse C2C12 cells assessed as increase in glucose uptake at 1 mM after 6 hrs by 2-NBDG/Hoechst 33342 staining based Confocal microscopic method; format: cell-based; details: filed as activator
How it was run: (§4)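 C2C12 myoblasts kept in DMEM with 10% FBS and 1% penicillin/streptomycin at 37 °C under 5% CO2.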

C2C12 [14] = test: Activation of AMPK pathway in mouse C2C12 cells assessed as increase in glucose uptake at 1 mM after 6 hrs in presence of insulin by 2-NBDG/Hoechst 33342 staining based Confocal microscopic method; format: cell-based; details: filed as activator; how it was run: as §4

Structure (SMILES)	Activity (Mus musculus) [%]	Activity (3T3-L1 [1]) [%]	inhibition (3T3-L1 [2])	inhibition (3T3-L1 [3])	inhibition (3T3-L1 [4])	inhibition (3T3-L1 [5])	Activity (3T3-L1 [6])	inhibition (3T3-L1 [7])	inhibition (3T3-L1 [8])	inhibition (3T3-L1 [9])	inhibition (3T3-L1 [10])	inhibition (3T3-L1 [11])	inhibition (3T3-L1 [12])	Activity (C2C12 [13])	Activity (C2C12 [14])
O=Cc1c(-c2nc3ccccc3c(=O)[nH]2)[nH]c2ccccc12	14.6														
CN(C)C(=N)NC(=N)N [METFORMIN]		60.3	Active	Active	Active	Active	Active	Active	Active	Active	Active	Active	Active	Active	Active
